Source: article PMC4161282 (Bioconjugate chemistry, 2013)
In brackets after ≈: the same amount, converted by molar mass. Several values for one entry are separate records, joined by “and”; a condition that tells them apart may be missing. Equal entries are not always repeated.

How the values were obtained:
[1] = Catalyst screening: oxime ligation of citral with aminooxy-dansyl 1; conditions: catalyst 25 mM; for kobs / kobs/kobs(aniline) / t1/2: citral 50 µM; for kobs: aminooxy-dansyl 1 100 µM, PB pH 7.0, rt; for kobs/kobs(aniline) / t1/2: 1 100 µM; for catalytic efficiency compared with aniline: screening
DHFR^2 M174pAcF = test: PEGylation of ketone-containing protein with aminooxy-PEG 12; conditions: catalyst 100 mM, protein 7 µM, aminooxy-PEG 5 mM, pH 7, rt
[2] = Approximate solubility in phosphate buffer; conditions: for solubility: phosphate buffer, pH 7, aqueous buffer
GFP-aldehyde 4a = GFP-aldehyde 4a (Aequorea victoria, UniProt P42212); test: Kinetic analysis of protein labeling via oxime ligation; conditions: catalyst 100 mM, 4a 10 µM, 1 50 µM
[3] = Kinetic analysis of oxime ligation between 2-pentanone and aminooxy-dansyl 1; conditions: for kobs: 2-pentanone 5.0 mM, 1 150 µM; for kobs/kobs(aniline): vs 100 mM aniline
[4] = Effect of catalyst concentration on kobs, oxime ligation of citral with 1; conditions: citral 30 µM, 1 100 µM
immobilized GFP = immobilized GFP (Aequorea victoria, UniProt P42212); test: Kinetic analysis of hydrazone-oxime exchange; conditions: catalyst 100 mM, aminooxy fluorophore 5 1 mM
Aldehyde-GFP 4a = Aldehyde-GFP 4a (Aequorea victoria, UniProt P42212); test: Immobilization of aldehyde-GFP 4a from crude cell lysate onto hydrazide beads; conditions: catalyst 100 mM
aldehyde-CNTF 9 = target: T1, aldehyde-CNTF 9 (Homo sapiens, UniProt P26441); test: Rate analysis of coupling between aldehyde-CNTF 9 and aminooxy 5; conditions: catalyst 80 mM, 9 50 µM, 5 600 µM, 5 min
T1 sequence (P26441 1-200): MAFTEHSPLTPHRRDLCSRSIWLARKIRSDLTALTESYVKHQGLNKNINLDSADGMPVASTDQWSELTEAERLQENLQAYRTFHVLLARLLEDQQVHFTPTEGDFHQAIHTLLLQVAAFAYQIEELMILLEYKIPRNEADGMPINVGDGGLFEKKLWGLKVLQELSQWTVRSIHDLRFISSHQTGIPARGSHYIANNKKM
Outline: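 Run at rt and started by adding aldehyde-bearing CNTF (stock 60 µM in 50 mM Tris-HCl, pH 7.5). Aliquots were taken every 5 min into SDS loading buffer and flash-frozen in liquid nitrogen. Samples were heated at 98 °C for 4 min, then analysed by SDS-PAGE.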

[5] = phosphate buffer (0.1 M), pH 7.0, rt

| SMILES | kobs [1] [M⁻¹ s⁻¹] | Approximate Solubility [2, 5] | kobs ([4]; catalyst 25 mM) [M⁻¹ s⁻¹] | kobs/[cat.] ([4]; catalyst 25 mM) [ms^−1 M^−2] | kobs ([4]; catalyst 35 mM) [M⁻¹ s⁻¹] | kobs/[cat.] ([4]; catalyst 35 mM) [ms^−1 M^−2] | kobs ([4]; catalyst 42 mM) [M⁻¹ s⁻¹] | kobs/[cat.] ([4]; catalyst 42 mM) [ms^−1 M^−2] | kobs/[cat.] ([4]; catalyst 50 mM) [ms^−1 M^−2] | kobs/kobs(aniline) [1] | catalytic efficiency compared with aniline [1] | t1/2 [1] [min] | also measured |
| --- | --- | --- | --- | --- | --- | --- | --- | --- | --- | --- | --- | --- | --- |
| Nc1ccccc1 [Aniline, aniline, reference compound] | 24.4 ± 0.5 | 100 mM | 24.3 ± 0.2 | 0.97 | 33.5 ± 0.2 | 0.96 | 36.9 ± 0.3 | 0.88 | 0.97 |  |  |  | effect on PEGylation reaction rate (DHFR^2 M174pAcF): did not have a significant effect on the reaction rate; solubility ([2]; Approximate Solubility, phosphate buffer (0.1 M), pH 7.0, rt): ~100 mM (≈ 9310 µg/mL); extent of reaction (labeling) in about 90 s (GFP-aldehyde 4a): < 7%; kobs (GFP-aldehyde 4a): 10.3 M⁻¹ s⁻¹; kobs ([3]; catalyst 100 mM): 0.082 M⁻¹ s⁻¹ and 0.082 ± 0.0007 M⁻¹ s⁻¹; kobs ([4]; catalyst 50 mM): 48.6 ± 0.2 M⁻¹ s⁻¹; kobs ([4]; catalyst 50 mM, listed as aniline): 48.9 M⁻¹ s⁻¹ and 48.6 M⁻¹ s⁻¹; kobs of immobilized protein release (immobilized GFP): 0.0159 h⁻¹; time to complete immobilization (Aldehyde-GFP 4a): less than 45 min |
| Nc1cccc(O)c1 [m-Aminophenol, m-aminophenol] | 23.9 ± 0.5 |  |  |  |  |  |  |  |  | 0.98 |  |  |  |
| Nc1cccc(N)c1 [m-Phenylene-diamine, m-phenylenediamine] |  |  | 38.7 ± 0.1 | 1.55 | 58.3 ± 0.3 | 1.66 | 65.6 ± 0.6 | 1.56 | 1.56 |  |  |  | extent of protein labeling (Coomassie gel) (aldehyde-CNTF 9): almost all of the protein was labeled; kobs ([3]; catalyst 100 mM, listed as mPDA): 0.20 ± 0.0016 M⁻¹ s⁻¹; kobs/kobs(aniline) ([3]; catalyst 100 mM): 2.41; kobs ([3]; catalyst 300 mM): 0.36 ± 0.0042 M⁻¹ s⁻¹; kobs/kobs(aniline) ([3]; catalyst 300 mM): 4.45; kobs ([3]; catalyst 500 mM): 0.73 ± 0.0071 M⁻¹ s⁻¹; kobs/kobs(aniline) ([3]; catalyst 500 mM): 8.89; kobs ([3]; catalyst 700 mM): 1.17 ± 0.013 M⁻¹ s⁻¹; kobs/kobs(aniline) ([3]; catalyst 700 mM): 14.3; kobs ([3]; catalyst 900 mM): 1.69 ± 0.022 M⁻¹ s⁻¹; kobs/kobs(aniline) ([3]; catalyst 900 mM): 20.7; kobs ([4]; catalyst 50 mM, listed as mPDA): 78.2 ± 0.7 M⁻¹ s⁻¹ |
| Nc1ccccc1C(=O)O [o-Aminobenzoic acid, o-aminobenzoic acid] | 24.8 ± 0.8 |  |  |  |  |  |  |  |  | 1.01 | equal to or less efficient than aniline |  | solubility [2]: > 2000 mM |
| Nc1ccccc1N [o-Phenylene-diamine, o-phenylenediamine] | 18.1 ± 0.3 | very soluble (>1 M) |  |  |  |  |  |  |  | 0.74 | equal to or less efficient than aniline | 7.47 |  |
| Nc1ccc(N)cc1 [p-Phenylene-diamine, p-phenylenediamine] | 29.2 ± 0.7 | very soluble (>1 M) |  |  |  |  |  |  |  | 1.20 | more efficient compared with aniline | 4.63 |  |
